Data set [1] is described as follows: Cytotoxicity against mouse RAW264.7 cells assessed as cell survival at 50 uM by MTT assay. Particulars: read-out: Survival. It is filed as cell-based. In outline: (§1)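 RAW 264.7 macrophages were screened by MTT before the LPS-induced NO assay to rule out cytotoxicity. Concentrations went up to 100 μM, including 50 μM, and the read-out was percent cell survival. All experiments were run in triplicate.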

The next data set has as its system RAW264.7. As to the kind of experiment: Antiinflammatory activity in mouse RAW264.7 cells assessed as inhibition of LPS-induced nitric oxide production after 18 hrs by Griess assay. It is filed as functional, cell-based. To be noted: RAW264.7, 18 h. Put shortly: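 LPS-stimulated RAW 264.7 macrophages. Cell viability was first checked by MTT at concentrations up to 100 μM, so that NO inhibition could be separated from cytotoxicity. N-monomethyl-L-arginine served as positive control. Each experiment was run in triplicate. IC50 is given as mean ± SD of three independent experiments.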

Data set [2] can be described thus: Cytotoxicity against mouse RAW264.7 cells assessed as cell survival up to 100 uM by MTT assay. Particulars: read-out: Survival. It is filed as cell-based. In outline: as §1

As for `CC(=O)O[C@H](C[C@@H](O)C[C@@H]1OC(=O)C=C[C@@H]1O)C[C@H](O)/C=C/c1ccccc1`, the viability at 50 µM in data set [1] is under 15%.

For `CC(=O)O[C@H](C[C@H](C[C@H](O)/C=C/c1ccccc1)OC(C)=O)C[C@H]1CC=CC(=O)O1`, the IC50 with RAW264.7 is over 50 µM.

On to `O=C1C=CC[C@H](C[C@@H]2C[C@H](O)C[C@H](/C=C/c3ccccc3)O2)O1`, for which, in the data set on RAW264.7, the half-maximal inhibitory concentration (IC50) was 4.2 µM. Also, the viability in data set [2] is over 90%.

Regarding `CC(=O)O[C@H](C[C@@H](O)C[C@H]1CC=CC(=O)O1)C[C@H](O)/C=C/c1ccccc1`, the IC50 with RAW264.7 is over 50 µM.

For `O=C1C=CC[C@H](C[C@H](O)C[C@@H](O)C[C@H](O)/C=C/c2ccccc2)O1`, in the data set on RAW264.7, the IC50 was determined as 3.2 µM. The viability in data set [2] is over 90%.

As for `CC(=O)O[C@H](C[C@@H](O)C[C@H](O)/C=C/c1ccccc1)C[C@@H]1OC(=O)C=C[C@@H]1O`, in the data set with RAW264.7, the IC50 worked out at 27.6 µM. Further, in data set [2], the viability is over 90%.

`CC(=O)O[C@H](C[C@@H](O)C/C=C1/C=CC(=O)O1)C[C@H](O)/C=C/c1ccccc1`: in the data set with RAW264.7, the half-inhibitory concentration (IC50) came out at 7.5 µM. Also, in data set [2], the viability is over 90%.

As to `CNC(=N)NCCC[C@H](N)C(=O)O` [TILARGININE], the half-maximal inhibitory concentration (IC50) in the data set on RAW264.7 was determined as 45 µM.

In the case of `O=C1C=C[C@H](O)[C@H](C[C@H](O)C[C@@H](O)C[C@H](O)/C=C/c2ccccc2)O1`, in the data set with RAW264.7, the concentration for half-maximal inhibition (IC50) was determined as 13.8 µM. Moreover, the viability in data set [2] is over 90%.

Consider `CC(=O)O[C@@H](C/C=C1/C=CC(=O)O1)C[C@@H](O)C[C@H](O)/C=C/c1ccccc1`, for which, in the data set on RAW264.7, the 50% inhibitory concentration (IC50) was found to be 3.4 µM. The viability in data set [2] is over 90%.

With `CC(=O)O[C@H](C[C@@H](O)C[C@H](O)/C=C/c1ccccc1)C[C@H]1CC=CC(=O)O1`, the 50% inhibitory concentration (IC50) in the data set on RAW264.7 was over 50 µM. Further, the viability in data set [2] was over 90%.
